Source: ChEMBL document CHEMBL1137524, “Synthesis and antibacterial activity of pyranmycin derivatives with N-1 and O-6 modifications” (2007)
In brackets after ≈: the same amount, converted by molar mass.

What was measured:
Format in all cases: functional
Escherichia coli [1] = experiment: Antibacterial activity against Escherichia coli ATCC 25922 after 12 to 18 hrs
Outline: (§1)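 Broth microdilution MIC. Bacteria grown in Trypticase Soy broth at 35 °C for 1–2 h, adjusted with broth to A625 0.08–0.1, then 100 µL diluted into 10 mL broth. Wells received diluted inoculum plus 2-fold serial dilutions of compound. Incubated 35 °C for 12–18 h. MIC taken as lowest concentration inhibiting growth, in µg/mL.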

Escherichia coli [2] = experiment: Antibacterial activity against aminoglycoside-susceptible Escherichia coli TG1 after 12 to 18 hrs; outline: as §1
Escherichia coli [3] = experiment: Antibacterial activity against aminoglycoside-resistant Escherichia coli TG1 pSF815 after 12 to 18 hrs; outline: as §1
Escherichia coli [4] = experiment: Antibacterial activity against aminoglycoside-resistant Escherichia coli TG1 pTZ19U-3 after 12 to 18 hrs; outline: as §1
Staphylococcus aureus = experiment: Antibacterial activity against methicillin-resistant Staphylococcus aureus ATCC 33591 after 12 to 18 hrs; outline: as §1
Pseudomonas aeruginosa = experiment: Antibacterial activity against Pseudomonas aeruginosa ATCC 27853 after 12 to 18 hrs
Outline: (§2)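 Broth microdilution in Trypticase Soy broth. Bacteria grown at 35 °C for 1–2 h, adjusted with broth to A625 0.08–0.1, then diluted 100 µL into 10 mL broth. 50 µL inoculum was combined with 50 µL of 2-fold serial compound dilutions and incubated at 35 °C for 12–18 h. MIC taken as the lowest concentration inhibiting growth.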

Klebsiella pneumoniae [5] = experiment: Antibacterial activity against Klebsiella pneumoniae ATCC 700603 after 12 to 18 hrs; outline: as §2
Klebsiella pneumoniae [6] = experiment: Antibacterial activity against Klebsiella pneumoniae ATCC 13883 after 12 to 18 hrs; outline: as §2

C[C@H]1O[C@@H](O[C@@H]2[C@@H](OCCO)[C@H](NC(=O)[C@@H](O)CCN)C[C@H](N)[C@H]2O[C@H]2O[C@H](CN)[C@@H](O)[C@H](O)[C@H]2N)[C@H](O)[C@@H](O)[C@@H]1N
MIC (Escherichia coli [1]): 16 µg/mL (≈ 26.1 µM) | MIC (Escherichia coli [2]): 2 µg/mL (≈ 3.26 µM) | MIC (Escherichia coli [3]): 8 µg/mL (≈ 13.1 µM) | MIC (Escherichia coli [4]): 16 µg/mL (≈ 26.1 µM)

C[C@H]1O[C@@H](O[C@@H]2[C@@H](O)[C@H](N)C[C@H](N)[C@H]2O[C@H]2O[C@H](CN)[C@@H](O)[C@H](O)[C@H]2N)[C@H](O)[C@@H](O)[C@@H]1N
MIC (Escherichia coli [1]): 8 µg/mL (≈ 17.1 µM) | MIC (Escherichia coli [2]): 8 µg/mL (≈ 17.1 µM) | MIC (Escherichia coli [3]): 8 µg/mL (≈ 17.1 µM) | MIC (Staphylococcus aureus): ≥ 32 µg/mL | MIC (Pseudomonas aeruginosa): 4 µg/mL (≈ 8.56 µM) | MIC (Klebsiella pneumoniae [5]): 16 µg/mL (≈ 34.2 µM) | MIC (Escherichia coli [4]): ≥ 32 µg/mL | MIC (Klebsiella pneumoniae [6]): 4 µg/mL (≈ 8.56 µM)

C[C@H]1O[C@@H](O[C@@H]2[C@@H](O)[C@H](NC(=O)[C@@H](O)CCN)C[C@H](N)[C@H]2O[C@H]2O[C@H](CN)[C@@H](O)[C@H](O)[C@H]2N)[C@H](O)[C@@H](O)[C@@H]1N
MIC (Escherichia coli [1]): 8 µg/mL (≈ 14.1 µM) | MIC (Escherichia coli [2]): 4 µg/mL (≈ 7.03 µM) | MIC (Escherichia coli [3]): 2 µg/mL (≈ 3.52 µM) | MIC (Staphylococcus aureus): ≥ 32 µg/mL | MIC (Pseudomonas aeruginosa): 2 µg/mL (≈ 3.52 µM) | MIC (Klebsiella pneumoniae [5]): 1 µg/mL (≈ 1.76 µM) | MIC (Escherichia coli [4]): 4 µg/mL (≈ 7.03 µM) | MIC (Klebsiella pneumoniae [6]): 1 µg/mL (≈ 1.76 µM)

C[C@H]1O[C@@H](O[C@@H]2[C@@H](OCCN)[C@H](NC(=O)[C@@H](O)CCN)C[C@H](N)[C@H]2O[C@H]2O[C@H](CN)[C@@H](O)[C@H](O)[C@H]2N)[C@H](O)[C@@H](O)[C@@H]1N
MIC (Escherichia coli [1]): 8 µg/mL (≈ 13.1 µM) | MIC (Escherichia coli [2]): 8 µg/mL (≈ 13.1 µM) | MIC (Escherichia coli [3]): 2 µg/mL (≈ 3.27 µM) | MIC (Staphylococcus aureus): ≥ 32 µg/mL | MIC (Pseudomonas aeruginosa): 0.5 µg/mL (≈ 0.817 µM) | MIC (Klebsiella pneumoniae [5]): 2 µg/mL (≈ 3.27 µM) | MIC (Escherichia coli [4]): 1 µg/mL (≈ 1.63 µM) | MIC (Klebsiella pneumoniae [6]): 4 µg/mL (≈ 6.54 µM)

CCCO[C@@H]1[C@@H](O[C@@H]2O[C@H](C)[C@@H](N)[C@H](O)[C@H]2O)[C@H](O[C@H]2O[C@H](CN)[C@@H](O)[C@H](O)[C@H]2N)[C@@H](N)C[C@H]1NC(=O)[C@@H](O)CCN
MIC (Escherichia coli [1]): ≥ 32 µg/mL | MIC (Escherichia coli [2]): 8 µg/mL (≈ 13.1 µM) | MIC (Escherichia coli [3]): ≥ 32 µg/mL | MIC (Escherichia coli [4]): ≥ 32 µg/mL

NCC[C@H](O)C(=O)N[C@@H]1C[C@H](N)[C@@H](O[C@H]2O[C@H](CN)[C@@H](O)[C@H](O)[C@H]2N)[C@H](O[C@@H]2O[C@H](CO)[C@H](O)[C@H]2O)[C@H]1O [BUTIROSIN A]
MIC (Escherichia coli [1]): 4 µg/mL (≈ 7.2 µM) | MIC (Escherichia coli [2]): 1 µg/mL (≈ 1.8 µM) | MIC (Escherichia coli [3]): 0.5 µg/mL (≈ 0.9 µM) | MIC (Staphylococcus aureus): ≥ 32 µg/mL | MIC (Pseudomonas aeruginosa): 1 µg/mL (≈ 1.8 µM) | MIC (Klebsiella pneumoniae [5]): 1 µg/mL (≈ 1.8 µM) | MIC (Escherichia coli [4]): 0.5 µg/mL (≈ 0.9 µM) | MIC (Klebsiella pneumoniae [6]): 1 µg/mL (≈ 1.8 µM)

NC[C@@H]1O[C@H](O[C@H]2[C@@H](O)[C@H](O[C@@H]3[C@@H](O)[C@H](N)C[C@H](N)[C@H]3O[C@H]3O[C@H](CN)[C@@H](O)[C@H](O)[C@H]3N)O[C@@H]2CO)[C@H](N)[C@@H](O)[C@@H]1O [FRAMYCETIN]
MIC (Escherichia coli [1]): 4 µg/mL (≈ 6.51 µM) | MIC (Escherichia coli [2]): 4 µg/mL (≈ 6.51 µM) | MIC (Escherichia coli [3]): 4 µg/mL (≈ 6.51 µM) | MIC (Staphylococcus aureus): ≥ 32 µg/mL | MIC (Pseudomonas aeruginosa): 0.5 µg/mL (≈ 0.813 µM) | MIC (Klebsiella pneumoniae [5]): 16 µg/mL (≈ 26 µM) | MIC (Escherichia coli [4]): ≥ 32 µg/mL | MIC (Klebsiella pneumoniae [6]): 8 µg/mL (≈ 13 µM)

NC[C@H]1O[C@H](O[C@H]2[C@H](O[C@@H]3O[C@H](CO)[C@@H](O)[C@H]3O)[C@@H](O)[C@H](N)C[C@@H]2N)[C@H](N)[C@@H](O)[C@@H]1O [RIBOSTAMYCIN]
MIC (Escherichia coli [1]): 8 µg/mL (≈ 17.6 µM) | MIC (Escherichia coli [2]): 4 µg/mL (≈ 8.8 µM) | MIC (Escherichia coli [3]): 4 µg/mL (≈ 8.8 µM) | MIC (Escherichia coli [4]): ≥ 32 µg/mL
